Screens from PubChem.
The list is not random: actives were taken first. Their share in the collection is about 2.1%.
PAX8 inh HTS = PAX8 transcriptional activity inhibition; RMG-I TPO-luciferase reporter, SteadyGlo, 24 h; actives 1.2% (n = 360,000); inhibition, % at 12.6 µM; AID 652154;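 active = mean replicate inhibition at least 60% with every replicate also reaching 60%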;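 note: luciferase light reporting Pax8 driven TPO promoter activity; plate controls were median of neutral control wells for no effect and mitoxantrone controls for full effect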
EWS-Fli inh = inhibitors of EWS/Fli oncoprotein transcriptional activity; inhibition, % at 12.6 µM; actives 0.67% (n = 350,000); AID 651661; A673 NR0B1-luciferase reporter, viability-normalised;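 active = mean inhibition of at least 50% after viability correction, with every replicate also passing that limit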;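 note: firefly luciferase signal divided by Alamar Blue viability fluorescence both relative to DMSO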
AF4-AF9 inh = blocks AF4 peptide binding to human AF9; AlphaScreen, biotin-AF4 peptide binding to FLAG-AF9; AID 651704; inhibition, % at 10 µM; actives 0.47% (n = 350,000);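 active = every replicate reaching a set inhibition limit, whatever the replicate mean, cut at about 25% in these data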;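 note: 0% = plate neutral control median and 100% = total signal loss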
Target sequence (P42568 whole entry, looked up): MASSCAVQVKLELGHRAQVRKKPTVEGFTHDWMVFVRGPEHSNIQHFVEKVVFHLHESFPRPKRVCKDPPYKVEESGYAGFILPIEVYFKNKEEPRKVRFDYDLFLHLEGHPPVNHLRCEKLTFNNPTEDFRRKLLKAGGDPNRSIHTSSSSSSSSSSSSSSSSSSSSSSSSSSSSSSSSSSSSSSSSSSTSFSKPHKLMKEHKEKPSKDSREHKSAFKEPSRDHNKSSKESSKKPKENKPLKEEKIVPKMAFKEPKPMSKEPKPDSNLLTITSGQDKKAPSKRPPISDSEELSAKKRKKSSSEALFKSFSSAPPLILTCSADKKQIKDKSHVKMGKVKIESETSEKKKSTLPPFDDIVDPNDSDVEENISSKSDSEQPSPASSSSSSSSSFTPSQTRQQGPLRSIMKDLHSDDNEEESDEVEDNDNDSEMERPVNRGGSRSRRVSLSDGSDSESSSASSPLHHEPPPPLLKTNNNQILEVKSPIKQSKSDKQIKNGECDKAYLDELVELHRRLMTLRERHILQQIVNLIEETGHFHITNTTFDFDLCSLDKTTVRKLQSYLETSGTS
PGC1a acetyl inh = PGC1a acetylation modulation, inhibitor mode; U2OS PGC1a acetylation, AlphaScreen anti-acetyl-lysine; with virally co-expressed GCN5 acetyltransferase; inhibition, % at 15.6 µM; actives 0.17% (n = 350,000); AID 651687;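 active = every replicate shows inhibition of at least 40%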;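 note: 0% = neutral control wells and 100% = positive control wells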
GSIS activator = primary screen for activators of insulin secretion dependent on glucose, INS-1E cells, GLuc reporter luminescence | actives 0.61% (n = 370,000) | activation, % at 16.6 µM | INS-1E GLuc reporter insulin secretion, 2-3 h;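 active = lowest replicate activation of at least 40%, so every replicate reaches that level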;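 note: 0% = median of neutral control wells and 100% = median of IBMX positive control wells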
Xi reactivation = activators of X-chromosome reactivation in mouse fibroblasts; XiGFP mouse fibroblasts, % GFP-positive cells imaging, 3 d; cells co-treated with 5-aza-dC sensitizer; scaled so ellipticine positive control = 100%; activation, % at 7.58 µM; actives 0.055% (n = 360,000); AID 743238;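 active = mean normalized replicate activation at least 10% and every replicate at or above 10%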;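 note: 0% = median of on-plate neutral control wells and 100% = ellipticine 6 µM median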
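System: SV40-immortalized XiGFP fibroblast cells, line 68-5-11 / Incubation: 3-day compound exposure, then 15 min fixation at room temperature / Compound: single concentration per compound, delivered by pin transfer / Buffer or medium: DMEM plus 5-aza-dC sensitizer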
* = called active by the depositor; ! = a repeat was not active.

For COC(=O)C1=C(C)NC(=S)NC1c1cccc(OC)c1 (centres undefined) the results were PAX8 inh HTS -14.0, EWS-Fli inh -14.3, GSIS activator 43.8* and Xi reactivation 0.3.
For Cc1ccc(NC2=C(Cl)C(=O)c3ccccc3C2=O)cc1 the results were PAX8 inh HTS -89.4, EWS-Fli inh inconclusive, AF4-AF9 inh 3.1, PGC1a acetyl inh inconclusive, GSIS activator 2.2 and Xi reactivation 0.0.
For Cc1ccccc1OC(C)C(=O)Nc1ccc(S(=O)(=O)Nc2nccs2)cc1 (centres undefined) the results were PAX8 inh HTS 7.6, EWS-Fli inh 10.0, AF4-AF9 inh 1.8, PGC1a acetyl inh 8.3, GSIS activator 15.6 and Xi reactivation 0.2.
Screening C=CCC[C@@H](Cc1ccc(F)cc1)C(=O)OC[C@@H](NC(=O)[C@@H](CC=C)CC(=O)N[C@@H](CO)Cc1ccccc1)C(C)(C)C returned PAX8 inh HTS 32.6, EWS-Fli inh -0.7, AF4-AF9 inh 0.3, PGC1a acetyl inh -7.3, GSIS activator -1.7 and Xi reactivation 0.7.
COc1ccc(S(=O)(=O)N(C)C[C@H]2OCCCC[C@H](C)Oc3ccc(NS(=O)(=O)c4cn(C)cn4)cc3C(=O)N([C@H](C)CO)C[C@@H]2C)cc1 was read as PAX8 inh HTS -2.2, AF4-AF9 inh 1.5, PGC1a acetyl inh -12.1, GSIS activator -5.9 and Xi reactivation 0.0.
For C[C@@H]1CCCCO[C@H](CN(C)C(=O)Nc2ccccc2)[C@@H](C)CN([C@@H](C)CO)C(=O)c2cc(NS(=O)(=O)c3ccc(Cl)cc3)ccc2O1 the results were PAX8 inh HTS 65.5*, EWS-Fli inh 16.8, AF4-AF9 inh -1.3, PGC1a acetyl inh -10.2, GSIS activator -10.9 and Xi reactivation 0.1.
Screening C[C@H]1CN([C@@H](C)CO)S(=O)(=O)c2ccc(/C=C/c3ccccc3)cc2O[C@H]1CN(C)C(=O)NC1CCCCC1 returned PAX8 inh HTS 70.2*!, EWS-Fli inh 5.1, AF4-AF9 inh 1.8, PGC1a acetyl inh 15.8, GSIS activator 5.6 and Xi reactivation 0.0.
`Cc1ccc(S(=O)(=O)Nc2cccc(-c3ccc4nncn4n3)c2)cc1` gave PAX8 inh HTS 26.6, EWS-Fli inh 57.0*, AF4-AF9 inh 1.3, PGC1a acetyl inh 9.0, GSIS activator 6.9 and Xi reactivation 0.8.
`CNC[C@@H]1Oc2c(NS(C)(=O)=O)cccc2C(=O)N(C)C[C@H]1C` gave GSIS activator 10.3 and Xi reactivation 0.3.
Screening COc1ccc(CN(C)C[C@H]2OCCCC[C@@H](C)Oc3ccc(NC(=O)NC4CCCCC4)cc3C(=O)N([C@H](C)CO)C[C@H]2C)cc1 returned EWS-Fli inh 2.0, AF4-AF9 inh 12.6, PGC1a acetyl inh -14.0, GSIS activator -16.2 and Xi reactivation 0.3.
For CCOC(=O)c1ccc(NC(=O)c2ccccc2[N+](=O)[O-])cc1 the results were PAX8 inh HTS -59.0, PGC1a acetyl inh -4.4, GSIS activator 7.7 and Xi reactivation 0.2.
Screening N#C[C@H]1[C@H](c2ccc(-c3cncnc3)cc2)[C@H](CO)N1C(=O)CN1CCOCC1 returned GSIS activator 3.5 and Xi reactivation 0.3.
Screening COc1cc(C(=O)Nc2ccc3c(c2)CCN3C(C)=O)cc(OC)c1OC returned PAX8 inh HTS 6.3, EWS-Fli inh 66.9*, AF4-AF9 inh -1.8, GSIS activator -1.0 and Xi reactivation 0.0.
COC(=O)c1cnc(Oc2ccc(NC(=O)NC(=O)c3c(OC)cccc3OC)cc2)cc1C(F)(F)F was read as PAX8 inh HTS 72.8*, EWS-Fli inh 52.0*, AF4-AF9 inh -0.4, PGC1a acetyl inh 0.9, GSIS activator -2.1 and Xi reactivation 0.1.
